Measured values of several laboratories.
Lines come from different studies, so protocols differ.
EIF2AK4 S808G: eIF-2-alpha kinase GCN2 (EIF2AK4, Homo sapiens, UniProt Q9P2K8, S808G)
EIF2AK4 S808G C-terminal kinase domain: eIF-2-alpha kinase GCN2, C-terminal kinase domain (EIF2AK4, Homo sapiens, UniProt Q9P2K8, S808G)

The remaining binding of `CN(C)c1nccc(-c2cnc3ncccn23)n1` is reported as 99% (EIF2AK4 S808G; binding; 1 µM).
`O=C(NCc1ncc(C(F)(F)F)cc1Cl)c1ccc2c(c1)C1(CCS(=O)(=O)CC1)[C@@H](C1CC1)N2S(=O)(=O)c1ccc(F)cc1` has a remaining binding of 100% (EIF2AK4 S808G C-terminal kinase domain; cell-free assay, competition with immobilised ligand; 1 µM).
With `F[C@@H]1CCN(c2nccc(-c3cnn4ncccc34)n2)C1` the remaining binding was 63% (EIF2AK4 S808G; binding; 1 µM).
`CCN1CCN(Cc2ccc(C(=O)Nc3ccc(C)c(Oc4ccc5c(c4)CC(=O)N5)c3)cc2C(F)(F)F)CC1` gave a remaining binding of 100% (EIF2AK4 S808G C-terminal kinase domain; binding, competition with immobilised ligand; 1 µM).
`O=C(NCCCC1CCCCC1)c1ccc(CNC(=O)c2cnn(-c3ccccc3)c2C(F)(F)F)cc1` has a remaining binding of 100% (EIF2AK4 S808G C-terminal kinase domain; cell-free assay, competition with immobilised ligand; 0.1 µM).
The remaining binding of `COc1cnc(Nc2cccc(S(N)(=O)=O)c2)nc1N1CCN(c2ccccc2)CC1` is reported as 95% (EIF2AK4 S808G C-terminal kinase domain; binding, competition with immobilised ligand; 1 µM).
`O=C(NCC1CCOCC1)c1n[nH]cc1NC(=O)c1c(F)cccc1F` gave a remaining binding of 100% (EIF2AK4 S808G C-terminal kinase domain; binding, competition with immobilised ligand; 1 µM).
`CC(=O)N1CCC(c2ccc(C(=O)NC3=NCCN3)cc2C(F)(F)F)CC1` has a remaining binding of 52% (EIF2AK4 S808G C-terminal kinase domain; cell-free assay, competition with immobilised ligand; 1 µM).
With `CN(C)c1nccc(-c2cnn3ncccc23)n1` the remaining binding was 100% (EIF2AK4 S808G; binding; 1 µM).
For `O=S(=O)(NC1CCC(c2cc(F)ccc2F)(S(=O)(=O)c2ccc(Cl)cc2)CC1)C(F)(F)F` (centres unmarked), the remaining binding was 100% (EIF2AK4 S808G C-terminal kinase domain; cell-free assay, competition with immobilised ligand; 1 µM).
For `CN(C)c1ncc(F)c(-c2cnn3ncccc23)n1`, the remaining binding was 100% (EIF2AK4 S808G; binding; 1 µM).
With `COc1cnc(Nc2cccc(S(N)(=O)=O)c2)nc1N1CCN(c2ccccc2)C(=O)C1` the remaining binding was 90% (EIF2AK4 S808G C-terminal kinase domain; binding, competition with immobilised ligand; 1 µM).
`O=C(NC[C@@H]1[C@H]2CN(C(=O)OCc3cc(C(F)(F)F)cc(C(F)(F)F)c3)C[C@@H]12)c1ccc2[nH]nnc2c1` has a remaining binding of 84% (EIF2AK4 S808G C-terminal kinase domain; cell-free assay, competition with immobilised ligand; 1 µM).
With `O=C(c1ccc(Nc2nccc(-c3cc4ccccc4s3)n2)cc1)N1CCC(N2CCCC2)CC1` the remaining binding was 5.2% (EIF2AK4 S808G C-terminal kinase domain; binding, competition with immobilised ligand; 1 µM).
With `CN1CCN(c2ccc(Nc3nccc(-c4ccccc4)n3)cc2C(F)(F)F)CC1` the remaining binding was 0.2% (EIF2AK4 S808G; binding; 10 µM).
With `C=CC(=O)N1CCC(C(=O)NCC(=O)N2CCN(c3nc(-c4cnc(N)nc4C(F)F)nc(N4CCOCC4)n3)CC2)CC1` the remaining binding was 100% (EIF2AK4 S808G C-terminal kinase domain; binding, competition with immobilised ligand; 1 µM).
`CCCOc1ccc([C@@H]2[C@@H](C(=O)O)[C@H](c3ccc4c(c3)OCO4)CN2CC(=O)Nc2c(CC)cccc2CC)cc1` gave a remaining binding of 100% (EIF2AK4 S808G C-terminal kinase domain; cell-free assay, competition with immobilised ligand; 1 µM).
The remaining binding of `Nc1ncc2c(n1)-c1c([nH]c3ccc(C#CC4CC4)cc13)CCCC2` is reported as 89% (EIF2AK4 S808G C-terminal kinase domain; binding, competition with immobilised ligand; 1 µM).
`O=C(c1ccc(Nc2ncc(Cl)c(-c3cc4ccccc4s3)n2)cc1)N1CCC(N2CCCC2)CC1` has a remaining binding of 0% (EIF2AK4 S808G C-terminal kinase domain; binding, competition with immobilised ligand; 1 µM).
For `N[C@@H]1CCN(c2nccc(-c3cnn4ncccc34)n2)C1`, the remaining binding was 100% (EIF2AK4 S808G; binding; 1 µM).
`CCCCN(CCCC)C(=O)CN1C[C@@H](c2cc(OC)c3c(c2)OCO3)[C@H](C(=O)O)[C@H]1CC(C)(C)CCC` has a remaining binding of 100% (EIF2AK4 S808G C-terminal kinase domain; cell-free assay, competition with immobilised ligand; 1 µM).
For `Cc1cnc(Nc2ccc(C(=O)N3CCC(N4CCCC4)CC3)cc2)nc1-c1cc2ccccc2s1`, the remaining binding was 0% (EIF2AK4 S808G C-terminal kinase domain; binding, competition with immobilised ligand; 1 µM).
The remaining binding of `C[C@H]1CCN(c2nccc(-c3cnn4ncccc34)n2)C1` is reported as 100% (EIF2AK4 S808G; binding; 1 µM).
